Values after ≈ are worked out from the molar mass of the structure shown. Active and inactive are the calls of the source. The rule behind the calls is not given here.
Experiments:
[1] = target: T1, Multidrug efflux pump subunit AcrB (Escherichia coli (strain K12)) (UniProt P31224); experiment: Inhibition of AcrB in multidrug-resistant Escherichia coli BW25113 assessed as potentiation of erythromycin-induced antibacterial activity by measuring erythromycin MIC at 8 ug/ml by checkerboard titration method (reference value: 64 ug/ml); settings: dose 8.0 µg/ml
T1 sequence (whole entry): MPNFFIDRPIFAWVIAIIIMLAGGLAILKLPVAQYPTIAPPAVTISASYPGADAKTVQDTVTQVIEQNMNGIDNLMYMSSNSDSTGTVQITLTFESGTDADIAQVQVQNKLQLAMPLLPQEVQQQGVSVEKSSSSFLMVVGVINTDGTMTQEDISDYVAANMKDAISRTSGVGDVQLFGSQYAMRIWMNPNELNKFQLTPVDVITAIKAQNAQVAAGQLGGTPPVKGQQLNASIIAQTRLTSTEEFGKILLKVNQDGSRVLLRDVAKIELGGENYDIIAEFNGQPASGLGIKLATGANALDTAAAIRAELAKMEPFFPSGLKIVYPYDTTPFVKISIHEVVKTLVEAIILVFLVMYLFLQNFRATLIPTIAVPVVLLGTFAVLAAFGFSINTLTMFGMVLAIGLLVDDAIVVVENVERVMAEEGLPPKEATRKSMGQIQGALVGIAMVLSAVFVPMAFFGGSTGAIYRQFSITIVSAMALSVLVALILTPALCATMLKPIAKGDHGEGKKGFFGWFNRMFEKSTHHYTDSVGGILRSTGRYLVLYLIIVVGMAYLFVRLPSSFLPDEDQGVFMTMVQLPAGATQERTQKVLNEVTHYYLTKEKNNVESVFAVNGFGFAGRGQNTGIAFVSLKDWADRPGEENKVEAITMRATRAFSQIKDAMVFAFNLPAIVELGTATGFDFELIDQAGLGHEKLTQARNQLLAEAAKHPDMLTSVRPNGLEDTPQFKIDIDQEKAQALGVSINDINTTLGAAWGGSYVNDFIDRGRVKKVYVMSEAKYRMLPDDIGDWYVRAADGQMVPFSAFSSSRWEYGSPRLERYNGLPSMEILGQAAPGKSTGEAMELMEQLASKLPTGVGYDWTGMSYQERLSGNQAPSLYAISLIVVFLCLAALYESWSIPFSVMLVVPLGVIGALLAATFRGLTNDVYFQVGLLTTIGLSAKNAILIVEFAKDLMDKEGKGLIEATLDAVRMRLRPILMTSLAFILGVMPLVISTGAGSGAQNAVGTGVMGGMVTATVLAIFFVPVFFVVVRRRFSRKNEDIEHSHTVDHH

[2] = Toxicity in multidrug-resistant Escherichia coli BW25113 assessed as growth inhibition by two-fold broth dilution method
[3] = Toxicity in multidrug-resistant Escherichia coli BW25113 harboring AcrB deletion mutant assessed as growth inhibition by two-fold broth dilution method
[4] = target: T1, Multidrug efflux pump subunit AcrB (Escherichia coli (strain K12)); experiment: Inhibition of AcrB in multidrug-resistant Escherichia coli BW25113 assessed as potentiation of erythromycin-induced antibacterial activity by measuring erythromycin MIC at 16 ug/ml by checkerboard titration method (reference value: 64 ug/ml); settings: dose 16.0 µg/ml
[5] = target: T1, Multidrug efflux pump subunit AcrB (Escherichia coli (strain K12)); experiment: Inhibition of AcrB in multidrug-resistant Escherichia coli BW25113 assessed as potentiation of erythromycin-induced antibacterial activity by measuring erythromycin MIC at 32 ug/ml by checkerboard titration method (reference value: 64 ug/ml); settings: dose 32.0 µg/ml
[6] = target: T1, Multidrug efflux pump subunit AcrB (Escherichia coli (strain K12)); experiment: Inhibition of AcrB in multidrug-resistant Escherichia coli BW25113 assessed as potentiation of erythromycin-induced antibacterial activity by measuring erythromycin MIC at 64 ug/ml by checkerboard titration method (reference value: 64 ug/ml); settings: dose 64.0 µg/ml
[7] = target: T1, Multidrug efflux pump subunit AcrB (Escherichia coli (strain K12)); experiment: Inhibition of AcrB in multidrug-resistant Escherichia coli BW25113 assessed as potentiation of levofloxacin-induced antibacterial activity by measuring levofloxacin MIC at 8 ug/ml by checkerboard titration method (reference value: 0.06 ug/ml); settings: dose 8.0 µg/ml
[8] = target: T1, Multidrug efflux pump subunit AcrB (Escherichia coli (strain K12)); experiment: Inhibition of AcrB in multidrug-resistant Escherichia coli BW25113 assessed as potentiation of levofloxacin-induced antibacterial activity by measuring levofloxacin MIC at 16 ug/ml by checkerboard titration method (reference value: 0.06 ug/ml); settings: dose 16.0 µg/ml
[9] = target: T1, Multidrug efflux pump subunit AcrB (Escherichia coli (strain K12)); experiment: Inhibition of AcrB in Escherichia coli BW25113 assessed as reduction in glucose-induced nile red efflux at 100 to 200 uM preincubated for 15 mins followed by nile red addition and incubated for 3 hrs in shaker in presence of CCCP by fluorimetric analysis; settings: dose 100-200 µM, time 3.25 hrs
Outline: (§1)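 Wild-type and AcrB-deleted cells were preloaded with Nile Red, with or without compound. Fluorescence was recorded, and efflux was triggered at 100 s with 0.2% glucose. Traces were compared with the deletion-strain level. Triplicate experiments used different cell batches.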

Cell membrane [10] = experiment: Induction of inner membrane permeabilization in wild type Escherichia coli BW25113 assessed as perturbation of proton motive force at 32 ug/ml measured after 10 mins in presence of CCCP and glucose by Di0C2(3) probe based fluorescence assay; settings: escherichia coli bw25113, 10 min, dose 32 µg/ml
Outline: (§2)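 Cell suspensions were left untreated or exposed to 8-128 µg/mL compound for 10 min. DiOC₂(3) was then added and fluorescence followed to a plateau. Cells were re-energized with 0.5% glucose, and the rise in fluorescence was read as membrane-potential build-up. CCCP was added last to dissipate the potential.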

[11] = target: T1, Multidrug efflux pump subunit AcrB (Escherichia coli (strain K12)); settings: Escherichia coli BW25113; dose 16.0 µg/ml
[12] = target: T1, Multidrug efflux pump subunit AcrB (Escherichia coli (strain K12)); settings: Escherichia coli BW25113; dose 32.0 µg/ml
[13] = target: T1, Multidrug efflux pump subunit AcrB (Escherichia coli (strain K12)); experiment: Inhibition of AcrB in multidrug-resistant Escherichia coli BW25113 assessed as potentiation of tetraphenylphosphonium-induced antibacterial activity by measuring tetraphenylphosphonium MIC at 128 ug/ml by checkerboard titration method (reference value: 1024 ug/ml); settings: dose 128.0 µg/ml
[14] = target: T1, Multidrug efflux pump subunit AcrB (Escherichia coli (strain K12)); experiment: Inhibition of AcrB in Escherichia coli BW25113 assessed as reduction in glucose-induced nile red efflux at 50 uM preincubated for 15 mins followed by nile red addition and incubated for 3 hrs in shaker in presence of CCCP by fluorimetric analysis; settings: time 3.25 hrs; outline: as §1
Cell membrane [15] = experiment: Induction of inner membrane permeabilization in wild type Escherichia coli BW25113 assessed as perturbation of proton motive force at 128 ug/ml measured after 10 mins in presence of CCCP and glucose by Di0C2(3) probe based fluorescence assay; settings: escherichia coli bw25113, 10 min, dose 128 µg/ml; outline: as §2

Compound	MIC [1]	MIC [2]	MIC [3]	MIC [4]	MIC [5]	MIC [6]	MIC [7]	MIC [8]	inhibition [9]	Activity (Cell membrane [10])	MIC [11]	MIC [12]	MIC [13]	inhibition [14]	Activity (Cell membrane [15])
CC1(C)CC(=O)c2ccc(OCC(=O)Nc3ccc(C#N)c(C(F)(F)F)c3)cc2O1	64 µg/mL	> 512 µg/mL	> 128 µg/mL	64 µg/mL	64 µg/mL	64 µg/mL	0.06 µg/mL	0.06 µg/mL	Active	Not Active	16 µg/mL (≈ 38.2 µM)	16 µg/mL (≈ 38.2 µM)			
C=CC(=O)Nc1ccc(COc2cccc3c4c(c(Cn5cnnn5)cc23)CCC(C)(C)O4)cc1	64 µg/mL	> 512 µg/mL	> 128 µg/mL	64 µg/mL	32 µg/mL	32 µg/mL	0.06 µg/mL	0.06 µg/mL			16 µg/mL (≈ 34.1 µM)	16 µg/mL (≈ 34.1 µM)	1020 µg/mL	Active	Not Active
CNC(=O)c1ccc(COc2cccc3c4c(c(Cn5cnnn5)cc23)CCC(C)(C)O4)cc1	64 µg/mL	> 512 µg/mL	> 128 µg/mL	64 µg/mL	64 µg/mL	64 µg/mL	0.06 µg/mL	0.06 µg/mL	Active		16 µg/mL (≈ 35 µM)	16 µg/mL (≈ 35 µM)	1020 µg/mL		Not Active
COc1cccc(COc2cccc3c4c(c(-c5nnco5)cc23)CCC(C)(C)O4)c1	64 µg/mL	> 512 µg/mL	> 128 µg/mL	64 µg/mL	64 µg/mL	64 µg/mL	0.06 µg/mL	0.06 µg/mL	Active		16 µg/mL (≈ 38.4 µM)	16 µg/mL (≈ 38.4 µM)	512 µg/mL		Not Active
CC1(C)CCc2c(-c3nnco3)cc3c(OCc4ccc(C#N)cc4)cccc3c2O1	64 µg/mL	> 512 µg/mL	> 128 µg/mL	64 µg/mL	64 µg/mL	64 µg/mL	0.06 µg/mL	0.06 µg/mL			16 µg/mL (≈ 38.9 µM)	16 µg/mL (≈ 38.9 µM)	512 µg/mL	Active	Not Active
COc1cccc(COc2cccc3c4c(c(C(=O)N5CCOCC5)cc23)CCC(C)(C)O4)c1	64 µg/mL	> 512 µg/mL	> 128 µg/mL	64 µg/mL	32 µg/mL	32 µg/mL	0.06 µg/mL	0.06 µg/mL		Not Active	16 µg/mL (≈ 34.7 µM)	16 µg/mL (≈ 34.7 µM)	128 µg/mL	Active	
CC1(C)CCc2c(C(=O)N3CCOCC3)cc3c(OCc4ccc(C(F)(F)F)cc4)cccc3c2O1	64 µg/mL	> 512 µg/mL	> 128 µg/mL	64 µg/mL	64 µg/mL	16 µg/mL	0.06 µg/mL	0.06 µg/mL			16 µg/mL (≈ 32 µM)	16 µg/mL (≈ 32 µM)	256 µg/mL	Active	
CC1(C)CC(=O)c2ccc(OCCNC3CCCC3)cc2O1	64 µg/mL	> 512 µg/mL	> 128 µg/mL	64 µg/mL	64 µg/mL	64 µg/mL	0.06 µg/mL	0.06 µg/mL	Active	Not Active	16 µg/mL (≈ 52.7 µM)	16 µg/mL (≈ 52.7 µM)	512 µg/mL		
